Assay results taken from ChEMBL document CHEMBL5335826, “Biochemical and Structural Studies of the Carminomycin 4-O-Methyltransferase DnrK” (J Nat Prod, 2024).

Assays:
[1] = substrate: Cc1cc(=O)oc2cc(O)ccc12; assay: Binding affinity to Streptomyces peucetius 4-O-methyltransferase DnrK assessed as maximal activity
Method in brief: (§1)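 N-His6-DnrK (10 μM), expressed in E. coli, was run in 50 mM Tris pH 8.0 at 37 °C with saturating AdoMet (1.6 mM). Acceptor was varied: carminomycin from 15 μM to […] as printed, or 4-methylumbelliferone from 150 μM to 10 mM. Methylated product was quantified by reversed-phase HPLC peak integration. Runs were in triplicate, and parameters came from Michaelis–Menten reciprocal plots.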

[2] = substrate: Cc1cc(=O)oc2cc(O)ccc12; assay: Binding affinity to Streptomyces peucetius 4-O-methyltransferase DnrK assessed as catalytic constant; method in brief: as §1

B1: Carminomycin 4-O-methyltransferase DnrK (Streptomyces peucetius), Q06528 (protein)
chain: MTAEPTVAARPQQIDALRTLIRLGSLHTPMVVRTAATLRLVDHILAGARTVKALAARTDTRPEALLRLIRHLVAIGLLEEDAPGEFVPTEVGELLADDHPAAQRAWHDLTQAVARADISFTRLPDAIRTGRPTYESIYGKPFYEDLAGRPDLRASFDSLLACDQDVAFDAPAAAYDWTNVRHVLDVGGGKGGFAAAIARRAPHVSATVLEMAGTVDTARSYLKDEGLSDRVDVVEGDFFEPLPRKADAIILSFVLLNWPDHDAVRILTRCAEALEPGGRILIHERDDLHENSFNEQFTELDLRMLVFLGGALRTREKWDGLAASAGLVVEEVRQLPSPTIPYDLSLLVLAPAATGA
Q: B1 was tested. Which Km [1] did it give?
A: 1160 µM

Q: What about the kcat [2] of the same protein?
A: 0.0006 s⁻¹
